Active and inactive are the calls of the source. The rule behind the calls is not given here.
Assays:
[1] = biological target: Protein cereblon/Signal transducer and activator of transcription 4 (Homo sapiens) (UniProt Q96SW2+Q14765); experiment: Protac activity at CRBN/STAT4 in human MOLM16 cells assessed as STAT4 degradation at 0.25 to 100 uM incubated for 4 hrs by Western blot analysis; assay type: cell-based; conditions: dose 0.25-100 µM
How it was run: (§1)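 Cells treated 4 h with compounds across 25 nM to 100 μM; STAT proteins detected by Western blot with GAPDH as loading control; STAT3 DC50 estimated by densitometry of STAT3 relative to GAPDH. Applies to MOLM-16 for all STATs, and to SU-DHL-1 and SUP-M2 for STAT3.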

[2] = biological target: T1, Protein cereblon/Signal transducer and activator of transcription 6 (Homo sapiens) (UniProt P42226+Q96SW2); experiment: In vivo protac activity at CRBN/STAT6 degradation in SCID mouse xenografted with human MOLM16 cells assessed as reduction in STAT6 in tumor tissue at 50 mg/kg, iv measured after 24 hrs by immunoblotting analysis; assay type: functional, organism-based
How it was run: (§2)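 SCID mice bearing MOLM-16 tumors given a single iv dose of 50 mg/kg or dosing vehicle. Tumor lysates immunoblotted for STAT3, STAT1 and STAT6 at time points from 1 h to at least 24 h.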

[3] = biological target: T2, Protein cereblon/Signal transducer and activator of transcription 5A (Homo sapiens) (UniProt P42229+Q96SW2); experiment: Protac activity at CRBN/STAT5 in human SU-DHL-1 cells […] at 0.25 to 100 uM incubated for 4 hrs by Western blot analysis; assay type: cell-based; conditions: dose lower 0.25 µM
[4] = biological target: T2, Protein cereblon/Signal transducer and activator of transcription 5A (Homo sapiens); experiment: Protac activity at CRBN/STAT5 in human SUP-M2 cells assessed as STAT5 degradation at 0.25 to 100 uM incubated for 4 hrs by Western blot analysis; assay type: cell-based; conditions: SUPM2, dose 0.25-100 µM
[5] = biological target: T2, Protein cereblon/Signal transducer and activator of transcription 5A (Homo sapiens); experiment: Protac activity at CRBN/STAT5 in human MOLM16 cells assessed as STAT5 degradation at 0.25 to 100 uM incubated for 4 hrs by Western blot analysis; assay type: cell-based; conditions: dose 0.25-100 µM; how it was run: as §1
[6] = biological target: T3, Protein cereblon/Signal transducer and activator of transcription 1-alpha/beta (Homo sapiens) (UniProt P42224+Q96SW2); experiment: In vivo protac activity at CRBN/STAT1 degradation in SCID mouse xenografted with human MOLM16 cells assessed as reduction in STAT1 in tumor tissue at 50 mg/kg, iv measured after 24 hrs by immunoblotting analysis; assay type: functional, organism-based; how it was run: as §2
[7] = biological target: Protein cereblon/Signal transducer and activator of transcription 2 (Homo sapiens) (UniProt Q96SW2+P52630); experiment: Protac activity at CRBN/STAT2 in human SUP-M2 cells […] at 0.25 to 100 uM incubated for 4 hrs by Western blot analysis; assay type: cell-based; conditions: SUPM2, dose lower 0.25 µM
[8] = biological target: T1, Protein cereblon/Signal transducer and activator of transcription 6 (Homo sapiens); experiment: Protac activity at CRBN/STAT6 in human MOLM16 cells assessed as STAT6 degradation at 0.25 to 100 uM incubated for 4 hrs by Western blot analysis; assay type: cell-based; conditions: dose 0.25-100 µM; how it was run: as §1
[9] = Drug uptake in SCID mouse xenografted with human MOLM16 cells assessed as (2-(((5S,8S,10aR)-8-(((S)-5-amino-1-(benzhydrylamino)-1,5-dioxopentan-2-yl)carbamoyl)-3-(8-(2-(2,6-dioxopiperidin-3-yl)-1-oxoisoindolin-4-yl)oct-7-yno yl)-6-oxodecahydropyrrolo[1,2-a][1,5]diazocin-5-yl)carbamoyl)-1H-indole-5-carbonyl)phosphonic acid level in tumor tissue at 50 mg/kg, iv measured after 6 hrs by LC-MS/MS; assay type: ADME, organism-based; conditions: in vivo
How it was run: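 SCID mice bearing MOLM-16 xenografts given a single iv dose of 50 mg/kg. Concentrations of parent and hydrolysis product measured in plasma (ng/mL) and tumor tissue (ng/g) at 1, 6 and 24 h.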

[10] = Drug metabolism buffer pH 4 assessed as conversion to 5-amino-4-(4-(8-((5S,8S,10aR)-8-((S)-5-amino-1-(benzhydrylamino)-1,5-dioxopentan-2-ylcarbamoyl)-6-oxo-5-(5-(phosphonocarbonyl)-1H-indole-2-carboxamido)octahydropyrrolo[1,2-a][1,5]diazocin-3(4H)-yl)-8-oxooct-1-ynyl)-1-oxoisoindolin-2-yl)-5-oxopentanoic acid measured upto 100 hrs by LC/MS/MS analysis; conditions: time hrs <=100
How it was run: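 Parent compound incubated in buffer at pH 4 or pH 8, at room temperature or 37 °C. Percentages of the parent, the hydrolysis product and the glutarimide ring-opened product followed over time, up to 96 h.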

[11] = biological target: T3, Protein cereblon/Signal transducer and activator of transcription 1-alpha/beta (Homo sapiens); experiment: Protac activity at CRBN/STAT1 in human MOLM16 cells assessed as STAT1 degradation at 0.25 to 100 uM incubated for 4 hrs by Western blot analysis; assay type: cell-based; conditions: dose 0.25-100 µM; how it was run: as §1
Mus musculus = experiment: In vivo induction of STAT3 degradation in SCID mouse xenografted with human MOLM16 cells assessed as reduction in total STAT3 level in tumor tissue at 50 mg/kg, iv measured after 24 hrs by immunoblotting analysis; assay type: functional, organism-based
How it was run: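 SCID mice bearing MOLM-16 or SU-DHL-1 xenografts given a single iv dose of 50 mg/kg or dosing vehicle. Tumor lysates immunoblotted for p-STAT3 Y705 and total STAT3 at time points up to 48 h (MOLM-16) and 24 h (SU-DHL-1).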

[12] = biological target: Signal transducer and activator of transcription 3 (Homo sapiens, UniProt P40763); experiment: Induction of STAT3 degradation in human MOLM-16 cells for 4 hrs by western blot analysis; assay type: cell-based; conditions: molm16; how it was run: as §1
[13] = biological target: T4, Signal transducer and activator of transcription 5B (Homo sapiens, UniProt P51692); experiment: Binding affinity to human recombinant STAT5B assessed as dissociation constant incubated for 15 mins by biolayer interferometry
T4 sequence (P51692 whole entry): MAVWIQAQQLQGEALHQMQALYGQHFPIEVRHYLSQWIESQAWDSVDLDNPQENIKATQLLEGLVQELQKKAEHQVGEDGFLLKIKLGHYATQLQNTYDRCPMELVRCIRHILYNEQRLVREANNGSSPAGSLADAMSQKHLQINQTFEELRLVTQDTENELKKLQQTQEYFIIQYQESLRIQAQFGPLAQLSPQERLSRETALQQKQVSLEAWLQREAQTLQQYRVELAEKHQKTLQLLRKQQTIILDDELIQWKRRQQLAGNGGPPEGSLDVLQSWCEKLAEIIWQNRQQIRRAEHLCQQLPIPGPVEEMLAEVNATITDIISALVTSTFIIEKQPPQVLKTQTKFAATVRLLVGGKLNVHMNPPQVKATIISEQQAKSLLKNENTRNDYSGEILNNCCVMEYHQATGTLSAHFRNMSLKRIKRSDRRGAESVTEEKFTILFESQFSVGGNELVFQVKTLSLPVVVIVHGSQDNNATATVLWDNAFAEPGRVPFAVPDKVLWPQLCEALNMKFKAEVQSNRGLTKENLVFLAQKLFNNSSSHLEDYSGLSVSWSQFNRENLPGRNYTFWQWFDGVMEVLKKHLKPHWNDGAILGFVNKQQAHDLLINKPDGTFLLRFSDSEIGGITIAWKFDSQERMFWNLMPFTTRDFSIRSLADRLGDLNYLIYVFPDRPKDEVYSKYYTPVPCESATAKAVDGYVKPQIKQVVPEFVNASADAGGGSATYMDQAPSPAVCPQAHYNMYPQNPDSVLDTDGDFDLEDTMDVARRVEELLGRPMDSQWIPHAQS
How it was run: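 Biolayer interferometry with recombinant human STAT1, STAT2, STAT3, STAT4, STAT5A, STAT5B or STAT6 proteins containing their SH2 domain. Compound run in 2× serial dilutions from 200 nM. Kd taken from steady-state fitting of equilibrium responses against concentration using a 1:1 binding model.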

T2 sequence (P42229 whole entry, looked up): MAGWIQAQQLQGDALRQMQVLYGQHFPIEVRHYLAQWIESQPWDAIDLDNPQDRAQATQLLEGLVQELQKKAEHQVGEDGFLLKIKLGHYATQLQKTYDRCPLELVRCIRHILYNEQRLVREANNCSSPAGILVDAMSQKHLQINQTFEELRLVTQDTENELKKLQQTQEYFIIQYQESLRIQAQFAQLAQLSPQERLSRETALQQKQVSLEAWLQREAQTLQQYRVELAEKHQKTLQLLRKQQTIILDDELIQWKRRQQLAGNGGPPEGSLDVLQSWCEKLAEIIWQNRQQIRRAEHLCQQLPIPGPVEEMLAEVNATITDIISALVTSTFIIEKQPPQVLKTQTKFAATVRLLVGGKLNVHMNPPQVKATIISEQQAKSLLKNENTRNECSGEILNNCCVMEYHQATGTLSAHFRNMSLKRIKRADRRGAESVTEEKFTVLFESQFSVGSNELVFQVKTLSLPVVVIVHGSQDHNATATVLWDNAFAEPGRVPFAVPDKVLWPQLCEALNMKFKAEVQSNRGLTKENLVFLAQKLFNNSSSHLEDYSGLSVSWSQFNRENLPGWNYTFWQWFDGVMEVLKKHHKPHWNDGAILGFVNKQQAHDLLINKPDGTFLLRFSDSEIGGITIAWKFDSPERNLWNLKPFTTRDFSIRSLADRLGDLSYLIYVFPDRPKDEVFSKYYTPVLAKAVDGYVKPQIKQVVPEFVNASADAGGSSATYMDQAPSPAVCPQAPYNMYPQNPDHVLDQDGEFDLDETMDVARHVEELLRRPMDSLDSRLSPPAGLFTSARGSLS
T2 sequence (Q96SW2 whole entry, looked up): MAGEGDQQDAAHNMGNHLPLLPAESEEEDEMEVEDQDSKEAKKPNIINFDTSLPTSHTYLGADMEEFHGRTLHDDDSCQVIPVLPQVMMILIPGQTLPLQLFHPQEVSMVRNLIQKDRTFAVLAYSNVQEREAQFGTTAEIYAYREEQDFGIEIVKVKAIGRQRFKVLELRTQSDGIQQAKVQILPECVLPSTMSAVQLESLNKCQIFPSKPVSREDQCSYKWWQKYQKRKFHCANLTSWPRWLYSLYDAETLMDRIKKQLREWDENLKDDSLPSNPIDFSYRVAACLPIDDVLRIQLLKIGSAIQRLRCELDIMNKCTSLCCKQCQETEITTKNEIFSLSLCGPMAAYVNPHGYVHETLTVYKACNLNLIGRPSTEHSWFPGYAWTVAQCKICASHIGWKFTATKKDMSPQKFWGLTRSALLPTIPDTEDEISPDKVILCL
T1 sequence (P42226 2-847 limits assumed): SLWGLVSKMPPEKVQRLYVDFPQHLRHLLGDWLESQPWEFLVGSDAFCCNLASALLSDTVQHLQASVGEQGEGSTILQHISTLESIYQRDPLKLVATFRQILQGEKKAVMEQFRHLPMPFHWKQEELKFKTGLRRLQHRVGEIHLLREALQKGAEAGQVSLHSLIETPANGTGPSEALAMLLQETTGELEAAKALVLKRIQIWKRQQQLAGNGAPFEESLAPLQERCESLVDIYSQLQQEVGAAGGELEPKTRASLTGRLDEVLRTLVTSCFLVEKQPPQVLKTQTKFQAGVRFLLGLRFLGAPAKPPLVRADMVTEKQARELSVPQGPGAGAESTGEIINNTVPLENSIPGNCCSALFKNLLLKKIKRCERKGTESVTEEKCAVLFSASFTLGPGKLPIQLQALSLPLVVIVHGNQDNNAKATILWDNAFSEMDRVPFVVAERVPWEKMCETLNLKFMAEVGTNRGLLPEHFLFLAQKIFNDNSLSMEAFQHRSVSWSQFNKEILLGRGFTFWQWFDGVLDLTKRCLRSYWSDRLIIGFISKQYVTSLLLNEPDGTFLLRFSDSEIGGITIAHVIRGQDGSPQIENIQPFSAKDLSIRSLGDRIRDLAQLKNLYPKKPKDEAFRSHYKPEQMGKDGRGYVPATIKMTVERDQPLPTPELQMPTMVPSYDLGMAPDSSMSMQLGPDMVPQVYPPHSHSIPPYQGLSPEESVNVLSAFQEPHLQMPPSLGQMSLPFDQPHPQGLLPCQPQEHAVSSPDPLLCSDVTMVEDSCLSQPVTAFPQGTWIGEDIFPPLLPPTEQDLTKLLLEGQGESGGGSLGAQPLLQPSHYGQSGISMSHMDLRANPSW
T1 sequence (Q96SW2 whole entry partner): as the sequence (Q96SW2 whole entry, looked up) above
Signal transducer and activator of transcription 3, sequence (P40763 whole entry): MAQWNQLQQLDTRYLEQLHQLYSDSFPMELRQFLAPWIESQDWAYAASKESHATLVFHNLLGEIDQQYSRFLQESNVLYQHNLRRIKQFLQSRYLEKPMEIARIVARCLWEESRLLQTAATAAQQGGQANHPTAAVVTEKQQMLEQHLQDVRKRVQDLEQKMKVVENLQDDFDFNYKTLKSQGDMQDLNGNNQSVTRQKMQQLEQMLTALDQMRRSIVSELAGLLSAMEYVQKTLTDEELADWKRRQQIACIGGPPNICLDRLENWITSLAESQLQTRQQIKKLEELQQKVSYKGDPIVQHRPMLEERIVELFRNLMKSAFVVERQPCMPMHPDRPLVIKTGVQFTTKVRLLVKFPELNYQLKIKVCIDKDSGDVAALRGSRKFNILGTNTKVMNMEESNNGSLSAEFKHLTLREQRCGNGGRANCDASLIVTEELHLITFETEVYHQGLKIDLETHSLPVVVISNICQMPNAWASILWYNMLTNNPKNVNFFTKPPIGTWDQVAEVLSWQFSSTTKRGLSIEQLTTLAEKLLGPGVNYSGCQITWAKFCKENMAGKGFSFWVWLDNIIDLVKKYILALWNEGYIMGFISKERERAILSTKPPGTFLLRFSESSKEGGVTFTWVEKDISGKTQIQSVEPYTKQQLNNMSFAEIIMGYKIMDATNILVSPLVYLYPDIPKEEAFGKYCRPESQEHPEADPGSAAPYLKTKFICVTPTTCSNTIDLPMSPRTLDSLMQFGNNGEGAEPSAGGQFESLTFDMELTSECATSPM
Protein cereblon/Signal transducer and activator of transcription 4 (Homo sapiens), sequence (Q14765 whole entry, looked up): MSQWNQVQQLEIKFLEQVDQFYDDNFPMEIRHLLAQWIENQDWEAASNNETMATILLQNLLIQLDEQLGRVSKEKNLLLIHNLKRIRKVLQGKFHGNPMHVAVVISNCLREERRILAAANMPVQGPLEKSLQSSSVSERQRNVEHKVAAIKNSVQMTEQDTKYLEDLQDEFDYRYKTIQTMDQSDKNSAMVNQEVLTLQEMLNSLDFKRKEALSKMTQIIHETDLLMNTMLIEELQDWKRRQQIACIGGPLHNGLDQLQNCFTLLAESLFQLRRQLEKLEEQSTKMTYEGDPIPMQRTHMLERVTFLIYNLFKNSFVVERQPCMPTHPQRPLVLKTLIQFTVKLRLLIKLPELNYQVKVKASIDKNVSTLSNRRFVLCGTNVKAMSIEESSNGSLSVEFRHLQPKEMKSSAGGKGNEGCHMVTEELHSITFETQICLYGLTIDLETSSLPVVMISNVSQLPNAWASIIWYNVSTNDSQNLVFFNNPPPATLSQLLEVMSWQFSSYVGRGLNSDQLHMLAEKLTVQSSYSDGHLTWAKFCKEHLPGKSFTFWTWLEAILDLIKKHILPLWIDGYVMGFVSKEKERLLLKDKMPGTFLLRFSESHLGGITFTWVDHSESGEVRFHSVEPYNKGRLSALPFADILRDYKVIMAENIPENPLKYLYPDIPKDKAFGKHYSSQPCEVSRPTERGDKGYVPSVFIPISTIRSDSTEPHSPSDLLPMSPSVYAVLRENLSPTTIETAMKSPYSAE
Protein cereblon/Signal transducer and activator of transcription 4 (Homo sapiens), sequence (Q96SW2 whole entry, looked up): as the sequence (Q96SW2 whole entry, looked up) above
Protein cereblon/Signal transducer and activator of transcription 2 (Homo sapiens), sequence (P52630 whole entry, looked up): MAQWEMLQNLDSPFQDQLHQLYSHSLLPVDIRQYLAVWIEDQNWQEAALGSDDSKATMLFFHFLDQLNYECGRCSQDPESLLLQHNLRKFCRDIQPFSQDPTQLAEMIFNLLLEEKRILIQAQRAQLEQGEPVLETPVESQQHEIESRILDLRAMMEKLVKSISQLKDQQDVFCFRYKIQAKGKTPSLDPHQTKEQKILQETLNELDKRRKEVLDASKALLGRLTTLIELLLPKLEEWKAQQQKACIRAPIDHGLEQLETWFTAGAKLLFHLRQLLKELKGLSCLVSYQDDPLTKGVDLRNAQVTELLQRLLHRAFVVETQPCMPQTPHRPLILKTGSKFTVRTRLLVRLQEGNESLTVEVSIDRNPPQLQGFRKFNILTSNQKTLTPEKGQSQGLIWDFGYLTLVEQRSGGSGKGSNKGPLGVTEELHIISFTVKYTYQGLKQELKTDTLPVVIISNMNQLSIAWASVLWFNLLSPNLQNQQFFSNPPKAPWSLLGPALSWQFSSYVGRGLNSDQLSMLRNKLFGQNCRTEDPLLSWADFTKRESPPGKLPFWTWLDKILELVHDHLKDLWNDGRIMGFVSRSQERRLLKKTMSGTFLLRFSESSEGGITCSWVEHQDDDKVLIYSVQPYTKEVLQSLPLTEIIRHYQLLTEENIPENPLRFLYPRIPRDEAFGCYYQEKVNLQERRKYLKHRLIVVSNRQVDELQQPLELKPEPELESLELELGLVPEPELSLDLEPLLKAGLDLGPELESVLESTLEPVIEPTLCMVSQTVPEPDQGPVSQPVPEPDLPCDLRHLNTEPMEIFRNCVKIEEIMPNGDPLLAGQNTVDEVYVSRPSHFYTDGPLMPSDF
Protein cereblon/Signal transducer and activator of transcription 2 (Homo sapiens), sequence (Q96SW2 whole entry, looked up): as the sequence (Q96SW2 whole entry, looked up) above

| SMILES | Activity [1] | Activity [2] | Activity [3] | Activity [4] | Activity [5] | Activity [6] | Activity [7] | Activity [8] | Drug uptake [9] [ng/g] | Drug metabolism [10] | Activity [11] | Activity (Mus musculus) | DC50 [12] [nM] | Kd [13] [nM] |
| --- | --- | --- | --- | --- | --- | --- | --- | --- | --- | --- | --- | --- | --- | --- |
| NC(=O)CC[C@H](NC(=O)[C@@H]1CC[C@@H]2CCN(C(=O)CCCCCC#Cc3cccc4c3CN(C3CCC(=O)NC3=O)C4=O)C[C@H](NC(=O)c3cc4cc(C(F)(F)P(=O)(O)O)ccc4[nH]3)C(=O)N21)C(=O)NC(c1ccccc1)c1ccccc1 (some centres undefined) | inactive | inactive | inactive | inactive | inactive | inactive | inactive | inactive | 1750 | Metabolite not detected | inactive | – | – | – |
| NC(=O)CC[C@H](NC(=O)[C@@H]1CC[C@@H]2CCN(C(=O)CCCCCC#Cc3cccc4c3CN(C3CCC(=O)NC3=O)C4=O)C[C@H](NC(=O)c3cc4cc(C(=O)P(=O)(O)O)ccc4[nH]3)C(=O)N21)C(=O)NC(c1ccccc1)c1ccccc1 (some centres undefined) | – | – | – | – | – | – | – | – | – | – | – | Active | 120 | > 10 |

Reference: ChEMBL document CHEMBL4706770, “SD-91 as A Potent and Selective STAT3 Degrader Capable of Achieving Complete and Long-Lasting Tumor Regression” (ACS Med Chem Lett, 2021)
